From ChEMBL document CHEMBL1153506, “Design, synthesis, and discovery of novel non-peptide inhibitor of Caspase-3 using ligand based and structure based virtual screening approach” (Bioorg Med Chem, 2009)
Activity calls are given as the source filed them. The calls are words filed in the database; no cut-off is given here.

Columns and labels:
Caspase-3 (Homo sapiens) [1] = biological target: T1, Caspase-3 (Homo sapiens) (UniProt P42574); assay: Inhibition of caspase 3 in human SK-N-SH cells assessed as accumulation of fluorogenic 7-amino-4-methyl coumarin at 0.5 uM by fluorometric assay; type: cell-based
T1 sequence (whole entry): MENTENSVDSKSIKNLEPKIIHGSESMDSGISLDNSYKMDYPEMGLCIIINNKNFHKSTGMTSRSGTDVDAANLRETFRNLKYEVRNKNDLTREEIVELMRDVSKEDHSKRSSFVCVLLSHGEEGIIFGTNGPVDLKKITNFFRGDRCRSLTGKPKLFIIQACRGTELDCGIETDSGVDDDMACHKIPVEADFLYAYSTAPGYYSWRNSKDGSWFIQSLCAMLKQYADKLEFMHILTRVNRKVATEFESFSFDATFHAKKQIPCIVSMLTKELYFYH
Method in brief: (§1)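 Kit-based caspase-3 cleavage assay, using doxorubicin-induced apoptotic SK-N-SH cell extracts as the caspase source. The inhibitor was dissolved in DMSO and serially diluted to working concentrations, and a standard inhibitor served as control. Fluorescence was recorded across 420–460 nm, and decreases in intensity were expressed relative to apoptotic control extracts.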

Caspase-3 (Homo sapiens) [2] = biological target: T1, Caspase-3 (Homo sapiens); assay: Inhibition of caspase 3 in human SK-N-SH cells assessed as accumulation of fluorogenic 7-amino-4-methyl coumarin at 10 uM by fluorometric assay; type: cell-based; method in brief: as §1
Caspase-3 (Homo sapiens) [3] = biological target: T1, Caspase-3 (Homo sapiens); assay: Inhibition of caspase 3 in human SK-N-SH cells assessed as decrease in fluorescence intensity-associated with accumulation of fluorogenic 7-amino-4-methyl coumarin at 5 mM by fluorometric assay relative to control; type: cell-based; parameters: scale not given: the % may be the effect or the level left; method in brief: as §1
Caspase-7 (Homo sapiens) = biological target: T2, Caspase-7 (Homo sapiens) (UniProt P55210); assay: Inhibition of caspase 7 in human SK-N-SH cells assessed as accumulation of fluorogenic 7-amino-4-methyl coumarin by fluorometric assay; type: cell-based
T2 sequence (whole entry): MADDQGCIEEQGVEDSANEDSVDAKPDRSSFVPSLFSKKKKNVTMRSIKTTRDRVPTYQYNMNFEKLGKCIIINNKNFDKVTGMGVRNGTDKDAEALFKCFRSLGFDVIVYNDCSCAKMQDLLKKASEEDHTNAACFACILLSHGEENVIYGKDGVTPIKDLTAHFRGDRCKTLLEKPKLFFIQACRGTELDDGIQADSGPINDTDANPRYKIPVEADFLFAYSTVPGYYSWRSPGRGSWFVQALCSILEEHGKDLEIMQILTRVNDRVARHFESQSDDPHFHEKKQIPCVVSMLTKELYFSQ

SK-N-SH [4] = assay: Inhibition of apoptosis in human SK-N-SH cells assessed as maximum fluorescence intensity at 440 nm treated at 0.5 uM by fluorescence assay; type: functional, cell-based; method in brief: as §1
Caspase-3 (Homo sapiens) [5] = biological target: T1, Caspase-3 (Homo sapiens); assay: Inhibition of caspase 3 in human SK-N-SH cells assessed as accumulation of fluorogenic 7-amino-4-methyl coumarin at 100 uM by fluorometric assay; type: cell-based; method in brief: as §1
SK-N-SH [6] = assay: Induction of apoptosis in human SK-N-SH cells assessed as caspase 3 activity at 5 uM by fluorescence assay; type: functional, cell-based
Method in brief: (§2)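 Human SK-N-SH neuroblastoma cells exposed to the test agent at 0.5–5 µM. Apoptosis was read as caspase-3 activity by fluorescence intensity, scanned around 420–430 nm. Values are slopes averaged from 5 experiments, each run in duplicate.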

Caspase-3 (Homo sapiens) [7] = biological target: T1, Caspase-3 (Homo sapiens); assay: Inhibition of caspase 3 in human SK-N-SH cells assessed as accumulation of fluorogenic 7-amino-4-methyl coumarin at 1 mM by fluorometric assay; type: cell-based; method in brief: as §1
Caspase-3 (Homo sapiens) [8] = biological target: T1, Caspase-3 (Homo sapiens); assay: Inhibition of caspase 3 in human SK-N-SH cells assessed as accumulation of fluorogenic 7-amino-4-methyl coumarin at 50 uM by fluorometric assay; type: cell-based; method in brief: as §1
Caspase-3 (Homo sapiens) [9] = biological target: T1, Caspase-3 (Homo sapiens); assay: Inhibition of caspase 3 in human SK-N-SH cells assessed as accumulation of fluorogenic 7-amino-4-methyl coumarin at 5 mM by fluorometric assay; type: cell-based; method in brief: as §1
Caspase-3 = biological target: T3, Caspase-3 (Homo sapiens, UniProt P42574); assay: Inhibition of caspase 3 in human SK-N-SH cells assessed as accumulation of fluorogenic 7-amino-4-methyl coumarin by fluorometric assay; type: cell-based
T3 sequence (P42574 whole entry): T1 sequence (whole entry)

SK-N-SH [10] = assay: Induction of apoptosis in human SK-N-SH cells at 0.5 to 5 uM by fluorescence assay; type: functional, cell-based; method in brief: as §2
SK-N-SH [11] = assay: Induction of apoptosis in human SK-N-SH cells assessed as caspase 3 activity at 1 uM by fluorescence assay; type: functional, cell-based; method in brief: as §2

SMILES	Activity (Caspase-3 (Homo sapiens) [1])	Activity (Caspase-3 (Homo sapiens) [2])	Activity (Caspase-3 (Homo sapiens) [3]) [%]	Activity (Caspase-7 (Homo sapiens))	Activity (SK-N-SH [4])	Activity (Caspase-3 (Homo sapiens) [5])	Activity (SK-N-SH [6])	Activity (Caspase-3 (Homo sapiens) [7])	Activity (Caspase-3 (Homo sapiens) [8])	Activity (Caspase-3 (Homo sapiens) [9])	IC50 (Caspase-3) [nM]	Activity (SK-N-SH [10])	Activity (SK-N-SH [11])
O=C(NCCCN1CCN(Cc2c(F)cccc2Cl)CC1)c1ccc(Cl)c(Cl)c1	Active	inactive	50	inactive	Active	inactive	inactive	Active	inactive	Active	–	–	–
O=C1Nc2ccc(S(=O)(=O)N3CCCC3CNc3ccccc3)cc2C1=O (centres undefined)	–	–	–	–	–	–	–	–	–	–	31	–	–
COc1cccc2c1C(=O)c1c(O)c3c(c(O)c1C2=O)C[C@@](O)(C(=O)CO)C[C@@H]3O[C@H]1C[C@H](N)[C@H](O)[C@H](C)O1	–	–	–	–	–	–	Active	–	–	–	–	Active	Active
